Measurements as given in ChEMBL document CHEMBL1135813, “Orally-effective, long-acting sorbitol dehydrogenase inhibitors: synthesis, structure-activity relationships, and in vivo evaluations of novel heterocycle-substituted piperazino-pyrimidines” (J Med Chem, 2002).

Columns and labels:
[1] = organism: Rattus norvegicus; test: Concentration required for 50% prevention of sciatic nerve fructose accumulation using acute model in streptozocin (STZ)-induced diabetic rats; type: functional
Outline: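 STZ diabetes was induced in male CD Sprague-Dawley rats (175-225 g) with 85 mg/kg iv (citrate, pH 4.5). Oral gavage doses were given 4, 7 and 24 h after STZ, and rats were killed at 28 h. Left sciatic nerve was extracted in 6% perchloric acid and neutralized. Fructose was assayed with FDH/resazurin for 60 min at room temperature (fluorescence). ED50 is expressed as total mg/kg/day.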

[2] = biological target: T1, Sorbitol dehydrogenase (Homo sapiens, UniProt Q00796)
T1 sequence (Q00796 whole entry): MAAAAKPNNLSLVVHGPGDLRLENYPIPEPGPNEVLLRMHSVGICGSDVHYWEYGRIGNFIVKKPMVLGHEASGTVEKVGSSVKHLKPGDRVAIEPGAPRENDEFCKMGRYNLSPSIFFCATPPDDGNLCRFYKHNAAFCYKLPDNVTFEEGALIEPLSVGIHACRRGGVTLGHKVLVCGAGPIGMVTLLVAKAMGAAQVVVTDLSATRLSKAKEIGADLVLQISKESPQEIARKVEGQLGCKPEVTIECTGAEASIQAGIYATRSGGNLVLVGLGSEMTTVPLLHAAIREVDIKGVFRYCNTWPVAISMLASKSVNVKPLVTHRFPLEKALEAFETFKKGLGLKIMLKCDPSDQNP

[3] = system: Rattus norvegicus; test: Concentration required for 50% ability to normalize elevated sciatic nerve fructose in reversal protocol using chronic model in streptozocin (STZ)-induced diabetic rats (in vivo); type: functional; details: in the assay text read “90% ability” for “50% ability”
Outline: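 Diabetes was induced in male CD Sprague-Dawley rats (175-225 g) with STZ (85 mg/kg in 0.01 M citrate, pH 4.5) by tail vein. Oral gavage was given once daily from day 8 for 5 days. Rats were killed 4 h after the last dose (day 12). Left sciatic nerve fructose was measured in perchloric acid extract by FDH/resazurin fluorescence (ex 560, em 580 nm) against standards.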

| SMILES | ED50 [1] [mg/kg/day] | IC50 [2] [nM] | ED90 [3] [mg/kg/day] |
| --- | --- | --- | --- |
| C[C@@H](O)c1nccc(N2CCN(c3ccnc(CCO)n3)CC2)n1 | 1 | 40 | – |
| C[C@@H](O)c1nccc(N2CCN(c3noc4ccccc34)CC2)n1 | – | 37 | – |
| OCc1nccc(N2CCN(c3ccc4ccccc4n3)CC2)n1 | – | 87 | – |
| C[C@@H](O)c1nccc(N2CCN(c3nc4cnccc4o3)CC2)n1 | – | 80 | – |
| CC(C)c1cc(C(C)C)nc(N2CCN(c3ccnc([C@@H](C)O)n3)CC2)n1 | – | 72 | – |
| C[C@@H](O)c1nccc(N2CCN(c3nc4ccncc4o3)CC2)n1 | 0.5 | 24 | 10 |
| C[C@@H](O)c1nccc(N2CCN(c3nc(C(F)(F)F)cc(C(F)(F)F)n3)CC2)n1 | – | 190 | – |
| C[C@@H](O)c1nccc(N2CCN(c3nccc4ccccc34)CC2)n1 | – | 34 | – |
| C[C@@H]1CN(c2cnc3ccccc3n2)C[C@H](C)N1c1ccnc([C@@H](C)O)n1 | – | 180 | 1 |
| Cc1cc(CO)nc(N2CCN(c3ccnc([C@@H](C)O)n3)[C@@H](C)C2)n1 | – | 200 | – |
| Cc1cc(-c2ccccc2)nc(N2CCN(c3ccnc([C@@H](C)O)n3)CC2)n1 | – | 220 | – |
| CCc1cc(CC)nc(N2CCN(c3ccnc([C@@H](C)O)n3)CC2)n1 | – | 80 | – |
| C[C@@H](O)c1nccc(N2CCN(c3nc4ncccc4o3)CC2)n1 | – | 170 | – |
| Cc1ccnc(N2CCN(c3ccnc([C@@H](C)O)n3)CC2)n1 | – | 110 | – |
| C[C@@H](O)c1nccc(N2CCN(c3cnc4ccccc4n3)[C@@H](C)C2)n1 | – | 99 | – |
| Cc1nc2ccccc2nc1N1CCN(c2ccnc([C@@H](C)O)n2)CC1 | – | 8 | – |
| C[C@@H]1CN(c2nc3ccncc3o2)C[C@H](C)N1c1ccnc([C@@H](C)O)n1 | – | 270 | – |
| Cc1cc(CO)nc(N2C[C@@H](C)N(c3ccnc([C@@H](C)O)n3)[C@@H](C)C2)n1 | – | 100 | 1 |
| Cc1cc(N2CCN(c3ccnc([C@@H](C)O)n3)CC2)nc(C)n1 | 5 | 31 | – |
| OCc1nccc(N2CCN(c3noc4ccccc34)CC2)n1 | – | 120 | – |
| C[C@@H](O)c1nccc(N2CCN(c3nc4ccccc4o3)CC2)n1 | 12 | 35 | – |
| OCc1nccc(N2CCN(c3nccc4ccccc34)CC2)n1 | – | 150 | – |

| SMILES | ED50 [1] [mg/kg/day] | IC50 [2] [nM] | ED90 [3] [mg/kg/day] |
| --- | --- | --- | --- |
| Cc1cc(CO)nc(N2CCN(c3ccnc([C@@H](C)O)n3)CC2)n1 | 0.5 | 20 | – |
| Cc1cc(CO)nc(N2CCN(c3ccnc([C@@H](C)O)n3)C[C@@H]2C)n1 | – | 80 | 2 |
| CN(C)S(=O)(=O)N1CCN(c2ccnc(CO)n2)CC1 | – | 240 | – |
| Cc1cc(CO)nc(N2CCN(c3ccnc([C@@H](C)O)n3)[C@H](C)C2)n1 | – | 170 | – |
| C[C@@H](O)c1nccc(N2CCN(c3nc4ccncc4o3)[C@@H](C)C2)n1 | – | 23 | – |
| OCc1nccc(N2CCN(c3nc4ccccc4o3)CC2)n1 | – | 190 | – |
| Cc1cc(CO)nc(N2[C@H](C)CN(c3ccnc([C@@H](C)O)n3)C[C@@H]2C)n1 | – | 130 | – |
| C[C@@H](O)c1nccc(N2CCN(c3nccc(-c4ccccc4)n3)CC2)n1 | – | 67 | – |
| Cc1cc(C)nc(N2CCN(c3ccnc([C@@H](C)O)n3)CC2)n1 | 1.3 | 23 | – |
| C[C@@H](O)c1nccc(N2CCN(c3ccc4ccccc4n3)CC2)n1 | – | 44 | – |
| Cc1cc(CO)nc(N2CCN(c3ccnc([C@@H](C)O)n3)C[C@H]2C)n1 | – | 140 | – |
| C[C@@H](O)c1nccc(N2CCN(c3cnc4ccccc4n3)CC2)n1 | 1 | 36 | > 20 |
| OCc1nccc(N2CCN(c3ccnc(CO)n3)CC2)n1 | – | 260 | – |
| Cc1cc(N2CCN(c3ccnc(CO)n3)CC2)nc(C)n1 | – | 140 | – |
| C[C@@H](O)c1nccc(N2CCN(c3cnc4cc(Cl)c(Cl)cc4n3)CC2)n1 | – | 120 | – |
| C[C@@H](O)c1nccc(N2CCN(c3nsc4ccccc34)CC2)n1 | – | 12 | – |
| C[C@@H]1CN(c2ccnc(CCO)n2)C[C@H](C)N1c1ccnc([C@@H](C)O)n1 | – | 10 | 2 |
| OCc1nccc(N2CCN(c3nsc4ccccc34)CC2)n1 | – | 64 | – |
| Cc1cc(C)nc(N2CCN(c3ccnc(CO)n3)CC2)n1 | – | 93 | – |
| C[C@@H](O)c1nccc(N2CCN(c3ccnc(CCO)n3)C[C@@H]2C)n1 | – | 59 | – |
| C[C@@H](O)c1nccc(N2CCN(c3nc4cccnc4o3)CC2)n1 | 0.5 | 32 | – |
| C[C@@H]1CN(c2ccnc(CCO)n2)CCN1c1ccnc([C@@H](C)O)n1 | – | 12 | – |
